PubChem BioAssay AID624259 (Broad Institute, 2012)
Values joined by “and” are separate entries in the source; they are usually repeats but may differ in a detail not shown here. Identical values can stand only once. Active and inactive are the calls of the source.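 The calls were made as follows: active = luminescence drop whose fitted half-maximal dose is at or below twice the top valid tested dose; inconclusive = flat fit with 30 to 70% inhibition, or poor fit; inactive = the rest, including signal rises.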

tested on: not listed separately; assay: TRPM1 promoter luciferase signal reduction, dose response, MITF inhibitor project, cell-based, SK-MEL-5, dry powder samples, set 3 (AID 624259); conditions: SK-MEL-5 TRPM1-promoter luciferase reporter, 24 h; at 35 µM (top of the series)
Procedure, shortened: (§1)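 Material: SK-MEL-5 TRPM1-promoter luciferase reporter cells; Compound dosing: 100 nL DMSO compound solution per well; Schedule: compound exposure 24 h, 37 °C; Measured by: luminescence after SteadyGlo luciferase reagent addition; Read-out basis: loss of TRPM1 reporter luminescence; Control set: parthenolide as positive (inhibition) control.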

For `COc1ccc(C2=C(NC(=O)c3ccc(OC)cc3-c3cccc(OC)c3)C(=O)c3ccccc3C2=O)cc1`, the activity change, negative = inhibition was 25.2% (inactive).
For `O=C(NC1=C(c2ccc(Oc3ccccc3)cc2)C(=O)c2ccccc2C1=O)c1ccccc1`, the activity change, negative = inhibition was 17.5% (inactive).
In the case of `COc1ccc(C2=C(NC(=O)c3ccc4ccccc4c3)C(=O)c3ccccc3C2=O)cc1`, the activity change, negative = inhibition is reported as 24.2% (inactive).
With `COc1ccc(C(=O)NC2=C(c3ccc(OC(F)(F)F)cc3)C(=O)c3ccccc3C2=O)cc1` the activity change, negative = inhibition was -7.11% (inactive).
In the case of `COc1ccc(C2=C(NC(=O)c3ccccc3OC)C(=O)c3ccccc3C2=O)cc1`, the activity change, negative = inhibition is reported as 14.6% (inactive).
In the case of `C=CCNC1=C(NCC=C)C(=O)c2ccccc2C1=O`, the activity change, negative = inhibition is reported as -10.6% (inactive).

tested on: SK-MEL-5 TRPM1-promoter luciferase reporter, 24 h; assay: as above; conditions: not given
Procedure, shortened: as §1

In order of falling AC50:
1. O=C1C(NS(=O)(=O)c2ccc(Br)cc2)=C(N2CCSCC2)C(=O)c2ccccc21  35.5 µM
2. O=C(NC1=C(c2ccc(OC(F)(F)F)cc2)C(=O)c2ccccc2C1=O)c1ccc(Br)cc1  35.1 µM
3. O=C(NC1=C(c2ccc(OC(F)(F)F)cc2)C(=O)c2ccccc2C1=O)c1ccccc1F  34.7 µM
4. COc1ccc(C2=C(NC(=O)c3ccc(Cl)cc3)C(=O)c3ccccc3C2=O)cc1  33.6 µM
5. COc1ccc(C2=C(NC(=O)c3cccc(Cl)c3)C(=O)c3ccccc3C2=O)cc1  33.5 µM
6. COc1cccc(C2=C(NC(=O)c3ccccc3)C(=O)c3ccccc3C2=O)c1  32 µM
7. O=C(NC1=C(c2ccc(OC(F)(F)F)cc2)C(=O)c2ccccc2C1=O)c1ccccc1  31.3 µM
8. O=C(NC1=C(c2ccc(OC(F)(F)F)cc2)C(=O)c2ccccc2C1=O)c1ccco1  31.1 µM
9. CC(=O)NC1=C(c2ccc(Oc3ccccc3)cc2)C(=O)c2ccccc2C1=O  28.1 µM
10. Cc1ccc(C(=O)NC2=C(c3ccc(OC(F)(F)F)cc3)C(=O)c3ccccc3C2=O)o1  27.5 µM
11. C=CCNC1=C(NS(=O)(=O)c2ccc(Br)cc2)C(=O)c2ccccc2C1=O  22.9 µM
12. O=C1C(NS(=O)(=O)c2ccc(Br)cc2)=C(N2CCCCC2)C(=O)c2ccccc21  20.1 µM
13. O=C(NC1=C(c2ccccc2)C(=O)c2ccccc2C1=O)c1ccc(Br)cc1  18.1 µM
14. COc1ccc(C2=C(NC(=O)c3cccc(OC)c3)C(=O)c3ccccc3C2=O)cc1  17.5 µM
15. O=C1C(NS(=O)(=O)c2cccs2)=C(N2CCOCC2)C(=O)c2ccccc21  14.9 µM
16. COc1ccc(C(=O)NC2=C(c3ccccc3)C(=O)c3ccccc3C2=O)cc1  14.7 µM
17. NC1=C(c2ccccc2)C(=O)c2ccccc2C1=O  14.5 µM
18. CC1CCN(CC(CS(=O)(=O)c2ccc([N+](=O)[O-])cc2)N2CCC(C)CC2)CC1 (stereo not given)  14.2 µM
19. O=C1C(NS(=O)(=O)c2ccc(Br)cc2)=C(N2CCOCC2)C(=O)c2ccccc21  13.2 µM
20. CCN1CCN(C2=C(NS(=O)(=O)c3ccc(Br)cc3)C(=O)c3ccccc3C2=O)CC1  12.6 µM
21. COc1ccc(C(=O)NC2=C(c3ccc(OC)cc3)C(=O)c3ccccc3C2=O)cc1  11.9 µM
22. COc1ccc(C2=C(NC(=O)c3ccccc3Cl)C(=O)c3ccccc3C2=O)cc1  11.8 µM
23. COc1ccc(S(=O)(=O)N(C(C)=O)c2ccc(OC(C)=O)c3ccccc23)cc1[N+](=O)[O-]  11.5 µM
24. C=CCNC1=C(N2CCN(CC)CC2)C(=O)c2ccccc2C1=O  11.3 µM
25. O=C(NC1=C(N2CCOCC2)C(=O)c2ccccc2C1=O)c1ccccc1  11.1 µM
26. O=C(NC1=C(c2ccccc2)C(=O)c2ccccc2C1=O)c1ccccc1  10.5 µM
27. COc1cccc(-c2cc(C(=O)NC3=C(Cl)C(=O)c4ccccc4C3=O)ccc2OC)c1  10.4 µM
28. O=C(NC1=C(c2ccccc2)C(=O)c2ccccc2C1=O)c1ccco1  9.91 µM
29. Cc1ccc(C(=O)NC2=C(c3ccccc3)C(=O)c3ccccc3C2=O)o1  9.24 µM
30. C=CCNC1=C(NCCCN2CCOCC2)C(=O)c2ccccc2C1=O  8.83 µM
31. O=C1C(Nc2ccccc2)=C(N2CCOCC2)C(=O)c2ccccc21  8.43 µM
32. CC(=O)NC1=C(c2ccccc2)C(=O)c2ccccc2C1=O  8.08 µM
33. CC(=O)NC1=C(c2ccc(Cl)cc2)C(=O)c2ccccc2C1=O  8 µM
34. C=CCNC1=C(N2CCN(C)CC2)C(=O)c2ccccc2C1=O  7.93 µM
35. CC(=O)NC1=C(c2cccc(Cl)c2)C(=O)c2ccccc2C1=O  7.59 µM
36. C=C1C(=O)OC2C1CC/C(C)=C\CCC1(C)OC21 (stereo not given)  7.5 µM
37. COc1ccc(C2=C(NC(C)=O)C(=O)c3ccccc3C2=O)cc1  6.89 µM
38. CCN1CCN(C2=C(NS(=O)(=O)c3cccs3)C(=O)c3ccccc3C2=O)CC1  6.16 µM
39. CC(=O)NC1=C(c2ccc3c(c2)oc2ccccc23)C(=O)c2ccccc2C1=O  5.89 µM
40. O=C(NC1=C(N2CCSCC2)C(=O)c2ccccc2C1=O)c1ccccc1  5.8 µM
41. C=CCNC1=C(NCCCN(CC)CC)C(=O)c2ccccc2C1=O  5.77 µM
42. CCN1c2ccccc2NC2N=C(OC)C(c3ccccc3)C21 (stereo not given)  4.27 µM
43. C=CCNC1=C(N2CCSCC2)C(=O)c2ccccc2C1=O  3.98 µM
44. C=CCNC1=C(N2CCOCC2)C(=O)c2ccccc2C1=O  3.46 µM
45. Cc1nc2ccccc2n1/N=C/c1ccc([N+](=O)[O-])s1  3.29 µM
46. O=C(CNc1cccc2ccccc12)N/N=C/c1ccc([N+](=O)[O-])o1  3.08 µM
47. C=CCNC1=C(NCCN(CC)CC)C(=O)c2ccccc2C1=O  3.05 µM
48. CN1CCN(C2=C(NS(=O)(=O)c3cccs3)C(=O)c3ccccc3C2=O)CC1  2.69 µM
49. CN1CCN(C2=C(NS(=O)(=O)c3ccc(Br)cc3)C(=O)c3ccccc3C2=O)CC1  2.07 µM
50. CCN1CCN(C2=C(NC(=O)c3ccccc3)C(=O)c3ccccc3C2=O)CC1  1.27 µM
51. CN1CCN(C2=C(NC(=O)c3ccccc3)C(=O)c3ccccc3C2=O)CC1  1.13 µM
52. O=C(NC1=C(Cl)C(=O)c2ccccc2C1=O)c1ccccc1  1.1 µM
53. C=CCNC1=C(N2CCCCC2)C(=O)c2ccccc2C1=O  0.722 µM

With `C=CCNC1=C(Cl)C(=O)c2ccccc2C1=O` the AC50 was 4.57 µM and 4.74 µM.
